Data set [1] relates to Plasmodium falciparum. The data set is described as follows: Antiplasmodial activity against D-sorbitol synchronized ring stage of chloroquine-resistant Plasmodium falciparum W2 assessed as parasite growth inhibition measured after 48 hrs by YOYO-1 dye based FACSort flow cytometry analysis. The format is functional, organism-based. As to conditions: W2, 48 h. (In general: In flow cytometry, cells or beads pass a laser one at a time.)

The test system of another data set is Vero. The data set is described as follows: Cytotoxicity against African green monkey Vero cells measured after 24 hrs by resazurin dye based fluorescence assay. It is filed as cell-based. As to conditions: Chlorocebus sabaeus.
Data set [2] in a line: Selectivity index, ratio of IC50 for African green monkey Vero cells to IC50 for D-sorbitol synchronized ring stage of chloroquine-resistant Plasmodium falciparum W2. The format is toxicity. As to conditions: read-out: Ratio IC50.
Data set [3] has as its system Heme. The data set is described as follows: Binding affinity to monomeric heme assessed as decrease in band intensity in HEPES buffer in aqueous DMSO solution at pH 7.4 by UV-vis spectrophotometric titration analysis. An outline of the steps:
(§1)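 Monomeric hemin (12 μM) in 40% DMSO with 0.02 M HEPES, pH 7.4, was titrated with compound at 0–18 μM. The drop in the 401 nm monomeric-heme band was followed by UV-vis. Log K was obtained by nonlinear least-squares fitting of the titration curves. A DMSO solvent control was included.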

The test system of data set [4] is Heme. Nature of the data set: Binding affinity to monomeric heme assessed as heme-compound complex formation at 1:1 ratio in aqueous DMSO solution at 5 micromol by mass spectrometry analysis.
Data set [5] concerns Heme. Nature of the data set: Binding affinity to monomeric heme assessed as decrease in band intensity in MES buffer in aqueous DMSO solution at pH 5.6 by UV-vis spectrophotometric titration analysis. An outline of the steps: (§2)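 Monomeric hemin (12 μM) in aqueous DMSO with 0.02 M MES, pH 5.6, was titrated with compound at 0–16 μM. Loss of the 401 nm monomeric-heme absorbance was monitored by UV-vis. Binding constant (log K) came from nonlinear least-squares fitting of the titration curves, with a DMSO solvent control.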

Data set [6] relates to Heme. The data set is described as follows: Binding affinity to monomeric heme assessed as heme-compound complex formation by measuring shifting and broadening of the peaks by 1H-NMR analysis.
Data set [7] relates to Heme. The data set is described as follows: Binding affinity to monomeric heme assessed as binding constant in HEPES buffer in aqueous DMSO solution at pH 7.4 by UV-vis spectrophotometric titration analysis. An outline of the steps: as §1
The test system of data set [8] is Plasmodium falciparum. The data set is described as follows: Potency index, ratio of chloroquine IC50 to compound IC50 for antiplasmodial activity against D-sorbitol synchronized ring stage of chloroquine-resistant Plasmodium falciparum W2 assessed as parasite growth inhibition measured after 48 hrs by YOYO-1 dye based FACSort flow cytometry analysis. It is filed as functional.

In data set [9] the test system is Heme. Nature of the data set: Binding affinity to monomeric heme assessed as binding constant in MES buffer in aqueous DMSO solution at pH 5.6 by UV-vis spectrophotometric titration analysis. An outline of the steps: as §2
Data set [10] relates to Plasmodium falciparum. Nature of the data set: Antiplasmodial activity against sorbitol synchronized CQ-resistant Plasmodium falciparum W2 assessed as parasite growth inhibition after 48 hrs by SYBR Green I-based fluorescence assay. As to conditions: W2, 48 h.

Calls of active or inactive are those of the source. The calls are words filed in the database; no cut-off is given here.

Broadly, the IC50 is the concentration at which inhibition is half-maximal. In the case of `O=C1c2cccc3c(Br)ccc(c23)C(=O)N1CCCCNc1ccnc2cc(Cl)ccc12`, the half-maximal inhibitory concentration (IC50) in the data set on Plasmodium falciparum [1] amounted to 0.0533 µM; with Vero, 13.9 µM. In addition, the selectivity ratio in [2] worked out at 262.

As to `O=C1c2cccc3c(N4CCN(CCO)CC4)ccc(c23)C(=O)N1CCCCCCCCNc1ccnc2cc(Cl)ccc12`, the IC50 in the data set with Plasmodium falciparum [1] came to 0.215 µM; with Vero, 171 µM. The selectivity ratio in data set [2] was found to be 797.

As to `O=C1c2cccc3c(Br)ccc(c23)C(=O)N1CCCNc1ccnc2cc(Cl)ccc12`, the results for the IC50 with Plasmodium falciparum [1] and with Vero were 0.0597 µM and 10.7 µM, respectively. The selectivity ratio in data set [2] stood at 179.

Regarding `O=C1c2cccc3c(Br)ccc(c23)C(=O)N1CCCCCCNc1ccnc2cc(Cl)ccc12`, the IC50 in the data set with Plasmodium falciparum [1] came out at 0.162 µM; in the data set on Vero it was 186 µM. Further, the selectivity ratio in data set [2] came to 1150.

For the compound `O=C1c2cccc3c(N4CCOCC4)ccc(c23)C(=O)N1CCCCCCNc1ccnc2cc(Cl)ccc12`, the IC50 was 0.0842 µM in the data set on Plasmodium falciparum [1] and 184 µM in the data set with Vero.

Regarding `O=C1OC(=O)c2cccc3cccc1c23` [1,8-NAPHTHALIC ANHYDRIDE], the results for the IC50 in the data set on Plasmodium falciparum [1] and with Vero were above 10 µM and 505 µM, respectively.

Regarding `O=C1c2cccc3c(N4CCOCC4)ccc(c23)C(=O)N1CCCCCCCCNc1ccnc2cc(Cl)ccc12`, the IC50 is 3.97 µM in the data set on Plasmodium falciparum [1] and 175 µM with Vero. In data set [2], the selectivity ratio stood at 44.1.

On to `O=C1c2cccc3c(N4CCCCC4)ccc(c23)C(=O)N1CCCCCCCCNc1ccnc2cc(Cl)ccc12`, for which the IC50 worked out at 0.438 µM in the data set on Plasmodium falciparum [1] and 176 µM in the data set on Vero. The selectivity ratio in [2] is 401.

As to `O=C1c2cccc3c(N4CCN(CCO)CC4)ccc(c23)C(=O)N1CCCNc1ccnc2cc(Cl)ccc12`, the outcome with Heme [3], in the data set on Heme [4], in the data set with Heme [5] and in the data set on Heme [6] was Active. The half-inhibitory concentration (IC50) is 0.0154 µM in the data set with Plasmodium falciparum [1] and 64.8 µM in the data set on Vero. Moreover, the log K in the data set with Heme [7] turned out to be 6.33; in the data set on Heme [9] it was 6.06. The “Ratio IC50” value with Plasmodium falciparum [8] is listed as 15. In [2], the selectivity ratio was 4190.

Turning to `O=C1c2cccc3cccc(c23)C(=O)N1CCCCCCCCNc1ccnc2cc(Cl)ccc12`, the IC50 in the data set with Plasmodium falciparum [1] is 0.357 µM; in the data set with Vero it was 206 µM. For the same compound, in data set [2], the selectivity ratio was 576.

With `O=C1c2cccc3cccc(c23)C(=O)N1CCCCNc1ccnc2cc(Cl)ccc12`, the IC50 with Plasmodium falciparum [1] came to 0.0407 µM; in the data set on Vero, 7.58 µM. Moreover, the selectivity ratio in data set [2] worked out at 186.

With `O=C1c2cccc3cccc(c23)C(=O)N1CCCNc1ccnc2cc(Cl)ccc12`, the IC50 with Plasmodium falciparum [1] came out at 0.147 µM; in the data set with Vero it was 3.14 µM. In data set [2], the selectivity ratio stood at 21.4.

Take `O=C1c2cccc3cccc(c23)C(=O)N1CCNc1ccnc2cc(Cl)ccc12`: the IC50 in the data set on Plasmodium falciparum [1] was 0.056 µM; in the data set with Vero it was 249 µM. For the same compound, the selectivity ratio in data set [2] was determined as 4440.

On to `O=C1OC(=O)c2ccc(Br)c3cccc1c23`, for which the results for the IC50 with Plasmodium falciparum [1] and in the data set on Vero were above 10 µM and 361 µM, respectively.

`O=C1c2cccc3c(N4CCCCC4)ccc(c23)C(=O)N1CCNc1ccnc2cc(Cl)ccc12`: the IC50 is 0.149 µM with Plasmodium falciparum [1] and 126 µM in the data set on Vero. In data set [2], the selectivity ratio stood at 851.

`CC(C)[C@@H](C(=O)N[C@H](Cc1ccccc1)[C@@H](O)CN1CCN(Cc2ccc(Br)cc2)CC1)N1C(=O)c2ccccc2C1=O`: in the data set with Plasmodium falciparum [10], the IC50 is 3.01 µM.

As to `O=C1c2cccc3c(N4CCCCC4)ccc(c23)C(=O)N1CCCCNc1ccnc2cc(Cl)ccc12`, the IC50 is 0.0961 µM in the data set with Plasmodium falciparum [1] and 33.8 µM in the data set on Vero. Also, the selectivity ratio in [2] worked out at 352.

On to `O=C1c2cccc3c(N4CCN(CCO)CC4)ccc(c23)C(=O)N1CCNc1ccnc2cc(Cl)ccc12`, for which the results for the half-maximal inhibitory concentration (IC50) in the data set with Plasmodium falciparum [1] and with Vero were 0.0411 µM and 45.2 µM, respectively. The selectivity ratio in [2] was determined as 1100.

As to `O=C1c2cccc3cccc(c23)C(=O)N1CCCCCCNc1ccnc2cc(Cl)ccc12`, the IC50 in the data set on Plasmodium falciparum [1] was 0.39 µM; in the data set with Vero, 218 µM. Besides, in [2], the selectivity ratio turned out to be 560.

On to `O=C1c2cccc3c(N4CCN(CCO)CC4)ccc(c23)C(=O)N1CCCCNc1ccnc2cc(Cl)ccc12`, for which the 50% inhibitory concentration (IC50) with Plasmodium falciparum [1] stood at 0.0201 µM; in the data set with Vero, 31.9 µM. Also, the selectivity ratio in data set [2] was 1580.

Take `O=C1c2cccc3c(N4CCOCC4)ccc(c23)C(=O)N1CCCCNc1ccnc2cc(Cl)ccc12`: the IC50 with Plasmodium falciparum [1] stood at 0.237 µM; in the data set with Vero, 12.5 µM. For the same compound, the selectivity ratio in [2] stood at 52.6.

With `O=C1c2cccc3c(N4CCOCC4)ccc(c23)C(=O)N1CCNc1ccnc2cc(Cl)ccc12`, the half-inhibitory concentration (IC50) was found to be 0.121 µM in the data set with Plasmodium falciparum [1] and 26.8 µM in the data set with Vero. For the same compound, the selectivity ratio in data set [2] is 221.

As for `O=C1c2cccc3c(Br)ccc(c23)C(=O)N1CCCCCCCCNc1ccnc2cc(Cl)ccc12`, the IC50 came out at 0.562 µM in the data set on Plasmodium falciparum [1] and 177 µM in the data set on Vero. In addition, the selectivity ratio in data set [2] is 315.

For `O=C1c2cccc3c(N4CCOCC4)ccc(c23)C(=O)N1CCCNc1ccnc2cc(Cl)ccc12`, the figures for the half-maximal inhibitory concentration (IC50) in the data set on Plasmodium falciparum [1] and in the data set with Vero were 0.0669 µM and 69 µM, respectively. For the same compound, the selectivity ratio in data set [2] is 1030.

As to `O=C1c2cccc3c(N4CCCCC4)ccc(c23)C(=O)N1CCCCCCNc1ccnc2cc(Cl)ccc12`, the IC50 was 0.13 µM in the data set with Plasmodium falciparum [1] and 185 µM with Vero. Also, the selectivity ratio in data set [2] came out at 1420.

As for `O=C1c2cccc3c(N4CCCCC4)ccc(c23)C(=O)N1CCCNc1ccnc2cc(Cl)ccc12`, the values for the IC50 in the data set with Plasmodium falciparum [1] and with Vero were 0.0512 µM and 200 µM, respectively. The selectivity ratio in [2] was found to be 3910.

In the case of `O=C1c2cccc3c(N4CCN(CCO)CC4)ccc(c23)C(=O)N1CCCCCCNc1ccnc2cc(Cl)ccc12`, the IC50 with Plasmodium falciparum [1] came to 0.12 µM; with Vero it was 13.1 µM. For the same compound, in data set [2], the selectivity ratio worked out at 109.

As for `O=C1c2cccc3c(Br)ccc(c23)C(=O)N1CCNc1ccnc2cc(Cl)ccc12`, the half-maximal inhibitory concentration (IC50) was determined as 0.053 µM with Plasmodium falciparum [1] and 7.79 µM with Vero. Also, the selectivity ratio in [2] was 147.

The values above are taken from ChEMBL document CHEMBL4334549, “Functionalized Naphthalimide-4-aminoquinoline Conjugates as Promising Antiplasmodials, with Mechanistic Insights” (ACS Med Chem Lett, 2020).
